Source: PubChem BioAssay
SENP1 FRET inh = inhibitors of human SENP1 SUMO protease catalytic domain. recombinant SENP1 catalytic domain, CyPet-SUMO1-YPet FRET cleavage. inhibition, % at 10 µM. actives 0.21% (n = 360,000). Q9P0U3;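 active = inhibition at least 30% at 10 µM, raw YFP signal under a set limit, fluorescence ratio 0.5 to 1.5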;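 note: 0% = enzyme with DMSO and 100% = no enzyme wells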
Target sequence (Q9P0U3 419-644 limits assumed): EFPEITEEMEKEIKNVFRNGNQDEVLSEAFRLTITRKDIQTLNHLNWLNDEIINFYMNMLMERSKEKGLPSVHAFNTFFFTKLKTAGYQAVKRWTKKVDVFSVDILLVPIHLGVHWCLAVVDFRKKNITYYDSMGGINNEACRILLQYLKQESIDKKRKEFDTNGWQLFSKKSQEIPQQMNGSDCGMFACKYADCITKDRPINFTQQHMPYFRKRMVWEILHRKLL
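Test system: hSENP1 catalytic domain, recombinant; Amount: 20 pM final SENP1 enzyme; Medium: Tris pH 8 buffer plus EDTA, NaCl, BME, BSA, NP40, catalase; Schedule: 50 min enzyme reaction, room temperature, light-protected; Technique: FRET fluorescence in CFP and YFP emission channels; Controls: no-enzyme wells low, DMSO-plus-enzyme wells high control.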
SENP6 inh = blocks the human protease SENP6 | Q9GZR1 | Recombinant SENP6 catalytic domain, aminoluciferin luminescence | inhibition, % at 10 µM | actives 1.8% (n = 330,000);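 active = inhibition above about 50% at the single tested dose, limit read from the data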;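 note: plate controls were DMSO wells with enzyme for no effect and DMSO wells lacking enzyme for full effect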
SENP8 block-1 = SENP8 (human) protease inhibition | recombinant SENP8, Nedd8 substrate fluorescence | AID 602440 | inhibition, % at 20 µM | actives 0.64% (n = 360,000) | Q96LD8; in the data active = inhibition mostly above about 40%, no sharp cut-off; inactive = mostly below about 27%
Target sequence (Q96LD8 whole entry, looked up): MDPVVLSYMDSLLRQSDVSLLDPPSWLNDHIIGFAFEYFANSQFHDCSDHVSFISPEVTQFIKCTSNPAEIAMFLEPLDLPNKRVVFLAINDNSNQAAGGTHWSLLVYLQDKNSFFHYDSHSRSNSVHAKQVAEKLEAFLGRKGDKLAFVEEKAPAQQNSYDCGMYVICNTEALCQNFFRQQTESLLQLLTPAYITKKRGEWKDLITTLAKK
SENP8 block-2 = inhibitors of human SENP8 protease; Q96LD8; purified SENP8, Z-RLRGG-aminoluciferin cleavage, luminescence; inhibition, % at 10 µM; actives 1.2% (n = 330,000); in the data active = inhibition above about 50%
SENP7 inh = inhibitors of human SENP7 protease; recombinant SENP7, Z-RLRGG-aminoluciferin luminescence, 40 min; AID 434973; Q9BQF6; inhibition, % at 5 µM; actives 1.5% (n = 330,000);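 active = inhibition above about 50% at the single test dose, limit read from the data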;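 note: plate controls were DMSO with enzyme for no effect and no enzyme buffer wells for full effect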
SENP1 conf = confirmation of human SENP1 SUMO protease inhibitors; shares compounds with SENP1 FRET inh; recombinant SENP1, CyPet-SUMO1-YPet FRET cleavage; inhibition, % at 10 µM; actives 34% (n = 520); in the data active = inhibition mostly above about 35%, no sharp cut-off; inactive = mostly below about 32%;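 note: 0% = enzyme with DMSO and 100% = no enzyme control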
SENP1 kinetic = confirmation of human SENP1 SUMO protease inhibitors, kinetic; shares compounds with SENP1 FRET inh; recombinant SENP1, CyPet-SUMO1-YPet FRET kinetic cleavage; inhibition, % at 10 µM; actives 26% (n = 520); AID 651690; in the data active = inhibition mostly above about 32%, no sharp cut-off; inactive = mostly below about 29%;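 note: 0% = DMSO with enzyme and 100% = no enzyme substrate only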
The depositor's hits bear a star; . = no result shown. The list is not random: actives were taken first. Their share in the collection is about 2.5%.

SMILES | SENP1 FRET inh | SENP6 inh | SENP8 block-1 | SENP8 block-2 | SENP7 inh | SENP1 conf | SENP1 kinetic
Cn1ncc(Cl)c1C(=O)NCC1CCCO1 (centres undefined) | 2 | -20 | -2 | -15 | -9 | . | .
COc1ccc(Nc2cc(C)nc3ncnn23)cc1Cl | 29* | -3 | 7 | 9 | 1 | 35* | 20
O=C(O)c1cccc(C(=O)c2cccc(C(=O)O)c2)c1 | 2 | 0 | 8 | 16 | 6 | . | .
O=C(O)Cn1c(O)c(C2=c3ccccc3=NC2=O)sc1=O | 66* | -7 | 21 | -2 | 3 | 67* | 36*
Cc1ccnc(NC(=O)CCC(=O)c2cc(C)sc2C)c1 | 38* | -7 | 5 | -4 | -11 | 15 | 13
COc1ccc2cc(C3=CC(=O)CC(C)(C)C3=O)ccc2c1 | 32* | . | 28 | . | . | -1 | 5
O=C(c1ccc(Cl)s1)N1CCN(S(=O)(=O)c2ccc(Cl)cc2)CC1 | 0 | 13 | 9 | 1 | -1 | . | .
CC(C)C(=O)N(Cc1ccccc1)S(=O)(=O)c1ccc2c(c1)oc(=O)n2C | 43* | 11 | 7 | 5 | -6 | 16 | 13
Cc1ccc(NC(=O)CNC(=O)c2ccc3c(c2)OCO3)nc1 | 2 | 3 | 4 | -1 | 10 | . | .
COC(=O)c1c(N)n(CCCN2CCOCC2)c2nc3ccccc3nc12 | -60 | 7 | -322 | 2 | 7 | . | .
COc1ccc(CNC(=O)COC(=O)c2ccc3ccccc3n2)cc1 | 38* | 4 | 3 | -7 | 10 | 26 | 23
Cc1nc2ccc(S(=O)(=O)N(C)CC(=O)NCc3ccc(N(C)C)cc3)cc2s1 | 56* | 7 | 6 | 3 | -4 | 15 | 15
CCN1CCN(CCNC(=O)Cn2c(=O)c3cccn3c3ccc(F)cc32)CC1 | -1 | 5 | -3 | 8 | 1 | . | .
Cn1c(=O)c2c(-c3ccccc3)n(-c3ccc(N)cc3)cc2n(C)c1=O | 45* | . | 60* | . | . | 24 | 9
O=C(NC1CCCC1)C1CC(O)CN1C(=O)Nc1ccccc1 (centres undefined) | -1 | -7 | 23 | -8 | -5 | . | .
O=C(CCCOc1ccc(Br)cc1)NCCc1ccc(OC(F)F)cc1 | -1 | -7 | 2 | -4 | 7 | . | .
COc1ccccc1N(CC(=O)N/N=C(\C)c1ccc(F)cc1)S(=O)(=O)c1ccccc1 | -1 | 17 | 5 | 2 | 3 | . | .
CCC(CC)c1nnc(NC(=O)CCNC(=O)c2ccccc2Cl)s1 | 1 | -14 | 15 | -11 | -11 | . | .
COCCNC(=O)C1(C)CCN(C(=O)c2cccnc2Oc2ccccc2)C1 (centres undefined) | 3 | . | 26 | . | . | . | .
C1CCN(CC2CCCCN2)CC1 (centres undefined) | 45* | . | 4 | . | . | -2 | 1
CN1CCN(C2=Nc3c(Cl)cc(Cl)c4cccc2c34)CC1 | 82* | -3 | 31 | 2 | 7 | 101* | 57*
CCc1nnc(NC(=O)CCN2C(=O)/C(=C/c3cc(OC)c(OC)c(OC)c3)SC2=S)s1 | 48* | -8 | 20 | 9 | 4 | 39* | 29
Cc1cc(NC(=O)CSc2nc3c(C)ccc(C)c3cc2C#N)no1 | 68* | 4 | -92 | 10 | -6 | 15 | 12
O=C(NCCSCc1ccccc1)c1ccc(C2SCC(=O)N2Cc2ccccc2)cc1 (centres undefined) | 63* | -5 | 5 | 4 | 3 | 45* | 50*
COc1ccc(-c2ccc3c(c2)S(=O)(=O)c2cccc(C(=O)NCCOc4ccccc4Cl)c2C3=O)cc1OC | 29* | -5 | 12 | -6 | -11 | 14 | 16
O=C(N/N=C/c1cccnc1)c1cccc(Br)c1 | 31* | -24 | 4 | -3 | 24 | -11 | -8
Cc1ccc(-c2nc(-c3cccnc3)no2)c(C)c1 | 0 | -10 | 30 | 24 | 46 | . | .
CCOc1cc(C(=S)N2CCOCC2)ccc1OS(=O)(=O)c1ccc(C)cc1 | 0 | -5 | 18 | -5 | 4 | . | .
Cc1ccc(-n2cc(-c3ccc([N+](=O)[O-])cc3)[nH]c2=S)c(C)c1 | 63* | 2 | 26 | -21 | 0 | 42* | 33*
